Experimental data gathered from unrelated publications.
Protocols differ between the studies behind these lines.
Target: Serine/threonine-protein kinase 32A (STK32A, Homo sapiens, UniProt Q8WU08)

| Compound | assay | conditions | remaining binding [%] |
| --- | --- | --- | --- |
| O=C(c1ccc(Nc2ncc(Cl)c(-c3cc4ccccc4s3)n2)cc1)N1CCC(N2CCCC2)CC1 | binding, competition with immobilised ligand | 1 µM | 68 |
| COc1ncc2cc3ccccc3nc2c1C#N | binding, competition with immobilised ligand | 5 µM | 100 |
| O=C(c1ccc(Nc2ncc(Cl)c(-c3ccc(Cl)s3)n2)cc1)N1CCC(N2CCCC2)CC1 | binding, competition with immobilised ligand | 1 µM | 70 |
| N[C@@H]1CCN(c2nccc(-c3cnn4ncccc34)n2)C1 | binding | 1 µM | 98 |
| FC(F)(F)Oc1cccc(-c2cnc3ccc(-c4ccncc4)nn23)c1 | binding, competition with immobilised ligand | 5 µM | 75 |
| CC1CCCN1c1nccc(-c2cnn3ncccc23)n1 (stereo not shown) | binding | 1 µM | 100 |
| CCCOc1ccc([C@@H]2[C@@H](C(=O)O)[C@H](c3ccc4c(c3)OCO4)CN2CC(=O)Nc2c(CC)cccc2CC)cc1 | cell-free assay, competition with immobilised ligand | 1 µM | 85 |
| Cc1cnc(Nc2ccc(C(=O)N3CCC(N4CCCC4)CC3)cc2)nc1-c1cc2ccccc2s1 | binding, competition with immobilised ligand | 1 µM | 79 |
| CN(c1ccnc(CNc2nc(Nc3ccc4c(c3)CC(=O)N4)ncc2C(F)(F)F)n1)S(C)(=O)=O | cell-free assay, competition with immobilised ligand | 1 µM | 72 |
| c1cnn2ncc(-c3ccnc(N4CCC45COC5)n3)c2c1 | binding | 1 µM | 58 |
| CNC(=O)[C@@H]1CC[C@@H](n2c(-c3ccc4cnccc4c3)nc3ccc(C(=O)NCc4cccc(C(N)=O)c4)cc32)C1 | binding, competition with immobilised ligand | 1 µM | 100 |
| C[C@H]1CCN(c2nccc(-c3cnn4ncccc34)n2)C1 | binding | 1 µM | 64 |
| CCC(=O)N[C@H]1CC[C@@H](C(=O)N(C)c2ccc(-c3nc4ccccc4o3)cc2)C1 | cell-free assay, competition with immobilised ligand | 1 µM | 98 |
| COc1cnc(Nc2cccc(S(N)(=O)=O)c2)nc1N1CCN(c2ccccc2)C(=O)C1 | binding, competition with immobilised ligand | 1 µM | 98 |
| Cc1c[nH]c2nccc(Oc3c(F)cc(Nc4cc(Cl)nc(N)n4)cc3F)c12 | cell-free assay, competition with immobilised ligand | 0.1 µM | 86 |
| CN(C)c1ncc(F)c(-c2cnn3ncccc23)n1 | binding | 1 µM | 100 |
| CNC(=O)Nc1ccc2c(c1)CC[C@@]21OC(=O)N(CC(=O)N(Cc2ccc(F)cc2)[C@@H](C)C(F)(F)F)C1=O | binding, competition with immobilised ligand | 1 µM | 88 |
| C=CC(=O)N1CCC(C(=O)NCC(=O)N2CCN(c3nc(-c4cnc(N)nc4C(F)F)nc(N4CCOCC4)n3)CC2)CC1 | binding, competition with immobilised ligand | 1 µM | 91 |
| N#CC1(c2ccccn2)CCN(Cc2cc(C(=O)N3CCCC3)c(=O)n3ccccc23)CC1 | cell-free assay, competition with immobilised ligand | 1 µM | 98 |
| Nc1ncc2c(n1)-c1c([nH]c3ccc(C#CC4CC4)cc13)CCCC2 | binding, competition with immobilised ligand | 1 µM | 80 |
| F[C@@H]1CCN(c2nccc(-c3cnn4ncccc34)n2)C1 | binding | 1 µM | 100 |
| O=C(NCC1CCOCC1)c1n[nH]cc1NC(=O)c1c(F)cccc1F | binding, competition with immobilised ligand | 1 µM | 88 |
